The values below come from ChEMBL document CHEMBL2417477, “Synthesis and antibacterial activity of doxycycline neoglycosides” (J Nat Prod, 2013).

The nature of data set [1]: Cytotoxicity against human IMR90 cells assessed as cell viability at 10 uM after 2 days by Alamar Blue assay relative to control. It is filed as cell-based. Particulars: IMR-90 cells, read-out: Activity. In outline:
(§1)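 Resazurin (AlamarBlue) read-out of residual metabolic activity. A549 grown in DMEM/F-12 Kaighn's and IMR 90 in MEM/EBSS, both with 10% heat-inactivated FBS, penicillin/streptomycin and 2 mM L-glutamine. Seeded at 2 × 10^3 cells/well, held 24 h at 37 °C in 5% CO2, then exposed to 10 μM final for 2 days. Controls: 1.5 mM H2O2 and 10 μg/ml actinomycin D.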
In general terms: Resazurin is reduced to fluorescent resorufin, in cell work by metabolically active cells.

In data set [2] the test system is Escherichia coli. Briefly: Antibacterial activity against tetracycline-sensitive Escherichia coli ATCC 25922 assessed as growth inhibition. It is filed as functional.
Data set [3] relates to Escherichia coli. Briefly: Antibacterial activity against tetracycline-resistant Escherichia coli 1-849 assessed as growth inhibition. It is filed as functional.
Data set [4] can be described thus: Cytotoxicity against human A549 cells assessed as cell viability at 10 uM after 2 days by Alamar Blue assay relative to control. It is filed as cell-based. Particulars: read-out: Activity. In outline: as §1
The next data set relates to Staphylococcus aureus. Briefly: Antibacterial activity against tetracycline-resistant Staphylococcus aureus R2507 assessed as growth inhibition. It is filed as functional.
Data set [5] is described as follows: Stability of the compound in DMSO at -20 degC at 3 mM after 12 months by HPLC analysis. It is filed as physicochemical. Particulars: 8766 h, 3000 µM.

Values after ≈ are worked out from the molar mass of the structure shown.

On to `CON(CC(=O)Nc1ccc2c(c1O)C(=O)C1=C(O)[C@]3(O)C(=O)C(C(N)=O)=C(O)[C@@H](N(C)C)[C@@H]3[C@@H](O)[C@@H]1[C@H]2C)C1OC[C@H](O)[C@@H]1O` (mixture of isomers), for which the viability at 48 h, 10 µM was 99.3% in data set [1] and 98.2% in data set [4]. Moreover, the results for the MIC in the data set on Escherichia coli [2], with Escherichia coli [3] and in the data set on Staphylococcus aureus were 4 µg/mL, 64 µg/mL and 32 µg/mL, respectively.

Consider `C[C@H]1c2ccc(N)c(O)c2C(=O)C2=C(O)[C@]3(O)C(=O)C(C(N)=O)=C(O)[C@@H](N(C)C)[C@@H]3[C@@H](O)[C@@H]21`, for which the MIC in the data set on Escherichia coli [2] came out at 1 µg/mL (≈ 2.18 µM); with Escherichia coli [3] it was 2 µg/mL (≈ 4.35 µM); with Staphylococcus aureus, 4 µg/mL (≈ 8.71 µM).

`CON(CC(=O)Nc1ccc2c(c1O)C(=O)C1=C(O)[C@]3(O)C(=O)C(C(N)=O)=C(O)[C@@H](N(C)C)[C@@H]3[C@@H](O)[C@@H]1[C@H]2C)C1OC[C@@H](O)[C@@H](O)[C@@H]1O` (mixture of isomers): the viability at 48 h, 10 µM in data set [1] turned out to be 102%; in data set [4], 97.2%. Further, the MIC was 8 µg/mL in the data set with Escherichia coli [2], 64 µg/mL in the data set with Escherichia coli [3] and 32 µg/mL in the data set with Staphylococcus aureus.

Consider `CON(CC(=O)Nc1ccc2c(c1O)C(=O)C1=C(O)[C@]3(O)C(=O)C(C(N)=O)=C(O)[C@@H](N(C)C)[C@@H]3[C@@H](O)[C@@H]1[C@H]2C)[C@@H]1O[C@H](CO)[C@@H](O)[C@H](O)[C@H]1NC(=O)C(F)(F)F`, for which the viability at 48 h, 10 µM was 109% in data set [1] and 98.7% in data set [4]. Moreover, the MIC is 4 µg/mL (≈ 4.98 µM) in the data set with Escherichia coli [2], 32 µg/mL (≈ 39.8 µM) in the data set with Escherichia coli [3] and 16 µg/mL (≈ 19.9 µM) in the data set on Staphylococcus aureus.

Consider `CON(CC(=O)Nc1ccc2c(c1O)C(=O)C1=C(O)[C@]3(O)C(=O)C(C(N)=O)=C(O)[C@@H](N(C)C)[C@@H]3[C@@H](O)[C@@H]1[C@H]2C)[C@H]1O[C@H](CO)[C@@H](O)[C@H](O)[C@H]1N`, for which the viability at 48 h, 10 µM turned out to be 94.6% in data set [1] and 99.1% in data set [4]. Also, the MIC with Escherichia coli [2], in the data set with Escherichia coli [3] and in the data set on Staphylococcus aureus was 4 µg/mL (≈ 5.65 µM) in each case. The Stability entry in data set [5] is “Stable”.

In the case of `CON(CC(=O)Nc1ccc2c(c1O)C(=O)C1=C(O)[C@]3(O)C(=O)C(C(N)=O)=C(O)[C@@H](N(C)C)[C@@H]3[C@@H](O)[C@@H]1[C@H]2C)[C@H]1CC[C@H](N(C)C)[C@@H](C)O1`, the viability at 48 h, 10 µM is 101% in data set [1] and 96.9% in data set [4]. The MIC worked out at 4 µg/mL (≈ 5.82 µM) with Escherichia coli [2], 32 µg/mL (≈ 46.5 µM) in the data set on Escherichia coli [3] and 16 µg/mL (≈ 23.3 µM) in the data set with Staphylococcus aureus.

With `CON(CC(=O)Nc1ccc2c(c1O)C(=O)C1=C(O)[C@]3(O)C(=O)C(C(N)=O)=C(O)[C@@H](N(C)C)[C@@H]3[C@@H](O)[C@@H]1[C@H]2C)[C@@H]1O[C@H](CO)[C@@H](O)[C@H](O)[C@H]1N`, the viability at 48 h, 10 µM came out at 102% in data set [1] and 95.6% in data set [4]. Moreover, the MIC turned out to be 8 µg/mL (≈ 11.3 µM) in the data set on Escherichia coli [2], 32 µg/mL (≈ 45.2 µM) in the data set on Escherichia coli [3] and 32 µg/mL (≈ 45.2 µM) in the data set on Staphylococcus aureus.

For `CON(CC(=O)Nc1ccc2c(c1O)C(=O)C1=C(O)[C@]3(O)C(=O)C(C(N)=O)=C(O)[C@@H](N(C)C)[C@@H]3[C@@H](O)[C@@H]1[C@H]2C)C1O[C@H](CO)[C@@H](O)[C@H](OC(C)C(=O)O)[C@H]1NC(C)=O` (mixture of isomers), the results for the viability at 48 h, 10 µM in data set [1] and in data set [4] were 104% and 97.7%, respectively. The values for the minimum inhibitory concentration (MIC) in the data set with Escherichia coli [2], with Escherichia coli [3] and with Staphylococcus aureus were 8 µg/mL, 32 µg/mL and 16 µg/mL, respectively.

Take `CON(CC(=O)Nc1ccc2c(c1O)C(=O)C1=C(O)[C@]3(O)C(=O)C(C(N)=O)=C(O)[C@@H](N(C)C)[C@@H]3[C@@H](O)[C@@H]1[C@H]2C)C1O[C@H](CO)[C@@H](O)[C@H](O)[C@@H]1N` (mixture of isomers): the figures for the viability at 48 h, 10 µM in data set [1] and in data set [4] were 98.9% and 97.1%, respectively. The MIC in the data set on Escherichia coli [2] is 4 µg/mL; in the data set on Escherichia coli [3], 32 µg/mL; with Staphylococcus aureus, 32 µg/mL.

Consider `C[C@H]1c2cccc(O)c2C(=O)C2=C(O)[C@]3(O)C(=O)C(C(N)=O)=C(O)[C@@H](N(C)C)[C@@H]3[C@@H](O)[C@@H]21.O` [DOXYCYCLINE], for which the values for the minimal inhibitory concentration (MIC) with Escherichia coli [2], in the data set on Escherichia coli [3] and in the data set with Staphylococcus aureus were 1 µg/mL, 8 µg/mL and 2 µg/mL, respectively.

For the compound `CONCC(=O)Nc1ccc2c(c1O)C(=O)C1=C(O)[C@]3(O)C(=O)C(C(N)=O)=C(O)[C@@H](N(C)C)[C@@H]3[C@@H](O)[C@@H]1[C@H]2C`, the viability at 48 h, 10 µM in data set [1] is 99.2%; in data set [4], 95.9%. In addition, the MIC in the data set on Escherichia coli [2] was determined as 4 µg/mL (≈ 7.32 µM); with Escherichia coli [3] it was 8 µg/mL (≈ 14.6 µM); with Staphylococcus aureus, 4 µg/mL (≈ 7.32 µM).

`C=CCOC(=O)N[C@H]1C(N(CC(=O)Nc2ccc3c(c2O)C(=O)C2=C(O)[C@]4(O)C(=O)C(C(N)=O)=C(O)[C@@H](N(C)C)[C@@H]4[C@@H](O)[C@@H]2[C@H]3C)OC)O[C@H](CO)[C@@H](O)[C@@H]1O` (mixture of isomers): the viability at 48 h, 10 µM in data set [1] is 97.6%; in data set [4], 98.8%. Besides, the MIC was 8 µg/mL with Escherichia coli [2], 16 µg/mL in the data set on Escherichia coli [3] and 8 µg/mL with Staphylococcus aureus.

Broadly, the MIC is the least concentration at which growth counts as inhibited.
